pIC50: −log10 of the molar value. Activity calls are given as the source filed them. The rule behind the calls is not given here.
What was measured:
HT-29 = test: Cytotoxicity against human HT-29 cells assessed as inhibition of cell growth incubated for 72 hrs by MTT assay; type: functional, cell-based; settings: HT-29, 72 h
Method in brief: (§1)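 Cells seeded per well (HT-29 4500, PANC-1 4000, SK-MEL-28 3200, A375 1200, A549 2500, H2170 and BJ 10 000) and left 24 h. They were then exposed to increasing concentrations for 72 h and incubated 1 h with MTT 0.5 mg mL−1. Formazan was dissolved in DMSO and absorbance read at 550 nm. IC50 from three independent experiments. Final DMSO ≤0.5%.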

PANC-1 [1] = test: Induction of apoptosis in human PANC-1 cells assessed as appearance of apoptotic bodies at 0.47 to 2.82 uM incubated for 24 hrs by Hoechst 33342 staining based fluorescence microscopic analysis; type: functional, cell-based; settings: dose 0.47-2.82 µM
Method in brief: (§2)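 PANC-1 at 6500 cells/well, pre-incubated 24 h, then treated for 24 h. Washed with PBS and stained with Hoechst 33342 (1 μg mL−1 in PBS) 10 min at 37 °C in the dark. Nuclear morphology imaged by high-content fluorescence microscopy with a DAPI filter. Untreated cells as control.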

[2] = Cytotoxicity against human BJ cells assessed as inhibition of cell growth incubated for 72 hrs by MTT assay; type: toxicity, cell-based; method in brief: as §1
[3] = Toxicity in Balb/c mouse assessed as tremor at 50 to 100 mg/kg, ip measured upto 24 hrs by Irwin test; type: organism-based; settings: in vivo, dose 50-100 mg/kg
Method in brief: (§3)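 Irwin primary observation in female Balb/c mice aged 7–8 weeks, 3 per group. Single i.p. doses of 0.01, 0.1, 1, 5, 10, 50 and 100 mg kg−1 in 0.2% HPMC in saline; vehicle controls observed in parallel, non-blind. Standardized grid including rectal temperature and pupil diameter scored at 15, 30, 60, 120 and 180 min and 24 h, with continuous watch over 0–15 min.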

PANC-1 [4] = test: Induction of apoptosis in human PANC-1 cells assessed as viable cells at 0.94 uM incubated for 24 hrs by Annexin V-FITC/PI staining based flow cytometric analysis (reference value: 89.8%); type: functional; settings: read-out: Activity
Method in brief: (§4)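 PANC-1 seeded at 2 × 10^5 cells/well, grown 24 h, then treated 24 h. PI added just before flow cytometry. Quadrant percentages given as mean ± SD of three experiments. Untreated control.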

PANC-1 [5] = test: Induction of apoptosis in human PANC-1 cells assessed as late apoptotic cells at 1.88 uM incubated for 24 hrs by Annexin V-FITC/PI staining based flow cytometric analysis (reference value: 1.1%); type: functional; method in brief: as §4
PANC-1 [6] = test: Induction of apoptosis in human PANC-1 cells assessed as late apoptotic cells at 2.82 uM incubated for 24 hrs by Annexin V-FITC/PI staining based flow cytometric analysis (reference value: 1.1%); type: functional; method in brief: as §4
PANC-1 [7] = test: Induction of apoptosis in human PANC-1 cells assessed as early apoptotic cells at […] incubated for 24 hrs by Annexin V-FITC/PI staining based flow cytometric analysis (reference value: 5.2%); type: functional; method in brief: as §4
PANC-1 [8] = test: Synergistic cytotoxicity against human PANC-1 cells assessed as combination index at 0.12 uM incubated for 72 hrs in the presence of 6 uM gemcitabine by MTT assay; type: functional
PANC-1 [9] = test: Inhibition of cell migration in human PANC-1 cells incubated upto 72 hrs by scratch wound healing assay; type: functional, cell-based; settings: dose 0.47-2.82 µM
Method in brief: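 Confluent PANC-1 monolayers (4000 cells/well seeded, 24 h) were scratched with a P200 tip and washed with PBS. Medium with compound or 0.5% DMSO control was added. Wound area imaged by high-content microscopy at 0, 24, 48 and 72 h.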

PANC-1 [10] = test: Induction of apoptosis in human PANC-1 cells assessed as viable cells at 2.82 uM incubated for 24 hrs by Annexin V-FITC/PI staining based flow cytometric analysis (reference value: 89.8%); type: functional; settings: read-out: Activity; method in brief: as §4
PANC-1 [11] = test: Induction of apoptosis in human PANC-1 cells assessed as viable cells at 1.88 uM incubated for 24 hrs by Annexin V-FITC/PI staining based flow cytometric analysis (reference value: 89.8%); type: functional; settings: read-out: Activity; method in brief: as §4
[12] = Toxicity in Balb/c mouse assessed as decreased reactivity to touch at 50 to 100 mg/kg, ip measured upto 24 hrs by Irwin test; type: organism-based; settings: in vivo, dose 50-100 mg/kg; method in brief: as §3
[13] = Toxicity in Balb/c mouse assessed as piloerection at 50 to 100 mg/kg, ip measured upto 24 hrs by Irwin test; type: organism-based; settings: in vivo, dose 50-100 mg/kg; method in brief: as §3
A-375 = test: Cytotoxicity against human A-375 cells assessed as inhibition of cell growth incubated for 72 hrs by MTT assay; type: functional, cell-based; settings: A-375, 72 h; method in brief: as §1
PANC-1 [14] = test: Induction of apoptosis in human PANC-1 cells assessed as necrotic cells at 2.82 uM incubated for 24 hrs by Annexin V-FITC/PI staining based flow cytometric analysis (reference value: 3.9%); type: functional; method in brief: as §4
PANC-1 [15] = test: Induction of apoptosis in human PANC-1 cells assessed as early apoptotic cells at 1.88 uM incubated for 24 hrs by Annexin V-FITC/PI staining based flow cytometric analysis (reference value: 5.2%); type: functional; method in brief: as §4
[16] = Toxicity in Balb/c mouse assessed as loss of traction indication of muscle weakness at 50 to 100 mg/kg, ip measured upto 24 hrs by Irwin test; type: organism-based; settings: in vivo, dose 50-100 mg/kg; method in brief: as §3
[17] = Toxicity in Balb/c mouse assessed as occasional writhing at 0.01 to 10 mg/kg, ip measured upto 24 hrs by Irwin test; type: organism-based; settings: in vivo, dose 0.01-10 mg/kg; method in brief: as §3
[18] = Toxicity in Balb/c mouse assessed as abnormal gait with rolling at 50 to 100 mg/kg, ip measured upto 24 hrs by Irwin test; type: organism-based; settings: in vivo, dose 50-100 mg/kg; method in brief: as §3
PANC-1 [19] = test: Induction of apoptosis in human PANC-1 cells assessed as necrotic cells at 0.94 uM incubated for 24 hrs by Annexin V-FITC/PI staining based flow cytometric analysis (reference value: 3.9%); type: functional; method in brief: as §4
PANC-1 [20] = test: Induction of cell cycle arrest in human PANC-1 cells assessed as accumulation of cells at G0/G1 phase incubated for 24 hrs by PI staining based flow cytometric analysis; type: functional; settings: dose 0.47-2.82 µM
PANC-1 [21] = test: Synergistic cytotoxicity against human PANC-1 cells assessed as combination index at 0.24 uM incubated for 72 hrs in the presence of 12 uM gemcitabine by MTT assay; type: functional
PANC-1 [22] = test: Induction of apoptosis in human PANC-1 cells assessed as chromatin condensation at 0.47 to 2.82 uM incubated for 24 hrs by Hoechst 33342 staining based fluorescence microscopic analysis; type: functional, cell-based; settings: dose 0.47-2.82 µM; method in brief: as §2
[23] = Toxicity in Balb/c mouse assessed as decrease of respiration at 50 to 100 mg/kg, ip measured upto 24 hrs by Irwin test; type: organism-based; settings: in vivo, dose 50-100 mg/kg; method in brief: as §3
PANC-1 [24] = test: Induction of apoptosis in human PANC-1 cells assessed as early apoptotic cells at 0.94 uM incubated for 24 hrs by Annexin V-FITC/PI staining based flow cytometric analysis (reference value: 5.2%); type: functional; method in brief: as §4
A549 = test: Cytotoxicity against human A549 cells assessed as inhibition of cell growth incubated for 72 hrs by MTT assay; type: functional, cell-based; settings: A549, 72 h; method in brief: as §1
PANC-1 [25] = test: Induction of apoptosis in human PANC-1 cells assessed as necrotic cells at 1.88 uM incubated for 24 hrs by Annexin V-FITC/PI staining based flow cytometric analysis (reference value: 3.9%); type: functional; method in brief: as §4

Q: Which results are given for `CCOC(=O)[C@]12CCC(C)(C)C[C@H]1C1=CC[C@@H]3[C@@]4(C)C(C=O)=C[C@@](C)(CO)[C@@H]4CC[C@@]3(C)[C@]1(C)CC2`?
A: pIC50 (HT-29): 6.29; Activity (PANC-1 [1]): inactive; IC50 at 72 h [2]: 3.06 µM; Activity [3]: Toxic; viability at 0.94 µM (PANC-1 [4]): 90.4%; Activity (PANC-1 [5]): 2.2%; Activity (PANC-1 [6]): 3.5%; Activity (PANC-1 [7]): 4.9%; CI (PANC-1 [8]): 0.93; inhibition (PANC-1 [9]): Dose-Dependent Effect; viability at 2.82 µM (PANC-1 [10]): 84.7%; viability at 1.88 µM (PANC-1 [11]): 87.3%; Activity [12]: Toxic; Activity [13]: Toxic; pIC50 (A-375): 6.24; Activity (PANC-1 [14]): 2%; Activity (PANC-1 [15]): 7.5%; Activity [16]: Toxic; Activity [17]: Non-Toxic; Activity [18]: Toxic; Activity (PANC-1 [19]): 2.6%; Activity (PANC-1 [20]): Dose-Dependent Effect; CI (PANC-1 [21]): 0.75; Activity (PANC-1 [22]): inactive; Activity [23]: Toxic; Activity (PANC-1 [24]): 5.7%; pIC50 (A549): 6.08; Activity (PANC-1 [25]): 3.1%

Reference: ChEMBL document CHEMBL5230168, “Design, synthesis, and biological evaluation of new arjunolic acid derivatives as anticancer agents” (RSC Med Chem, 2023)
